Reference: ChEMBL document CHEMBL3259568 (Bioorg Med Chem, 2014)

Legend:
Rattus norvegicus [1] = experiment: Ulcerogenic activity in albino rat stress model assessed as ulcer index at 10 mg/kg, po after 7 hrs; format: toxicity, organism-based; design: dose 10 mg/kg, route oral; details: in vivo
Outline: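 Albino rats of either sex (170–250 g), six per group, starved 48 h with water, dosed orally 10 mg/kg in sodium CMC; killed 7 h later. Stomach opened along greater curvature and everted; lesions counted in five size classes (pinpoint to >4 mm) to give ulcer index, reported as min–max range.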

Rattus norvegicus [2] = experiment: Antipyretic activity in albino rat assessed as yeast-induced pyrexia at 10 mg/kg, po measured at 5 hrs by telethermometer (reference value: 37.89 degC); format: functional
Outline: (§1)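 Male albino rats (170–230 g) given s.c. 2.5 ml 20% aqueous baker's yeast; rectal temperature by telethermometer before and at 18 h (taken as 0 h). Rats with 1–2 °C rise, six per group, dosed orally 30 min later (control 1 ml 0.5% sodium CMC). Temperature recorded hourly to 5 h; temperature index = sum of mean changes from 0 h.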

Mus musculus [3] = experiment: Acute toxicity in albino mouse assessed as effect on general behavioral profile at 2000 mg/kg, po measured for 3 hrs; format: organism-based; design: dose 2000 mg/kg, route oral; details: in vivo
Outline: (§2)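 OECD guideline test. Albino mice of either sex, 20–25 g, six per group, fasted 24 h with water ad libitum. Compounds suspended in 0.5% aqueous sodium CMC and given orally in increasing doses of 10, 20, 100, 200, 1000 and 2000 mg/kg b.w. Animals watched continuously for 3 h for general behavioural, neurological and autonomic profiles, then every 30 min for 3 h, then up to 24 h or until death.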

Mus musculus [4] = experiment: Analgesic activity in albino mouse assessed as protection against glacial acetic acid-induced writhing at 10 mg/kg, po administered 0.5 hrs followed by glacial acetic acid challenge measured for 15 mins relative to control; format: functional
Outline: (§3)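 Mice (20–25 g) pre-screened 24 h earlier with i.p. 10 ml/kg 0.6% glacial acetic acid; only responders used. Oral dosing as suspension in 0.5% sodium CMC 30 min before acetic acid challenge. Writhing episodes counted for 15 min; group means versus vehicle control; ANOVA with Dunnett test.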

Rattus norvegicus [5] = experiment: Acute antiinflammatory activity in albino rat assessed as inhibition of carrageenan-induced paw edema at 10 mg/kg, po administered 1 hr followed by carrageenan challenge measured at 2 hrs by plethysmometric analysis relative to control; format: functional
Outline: (§4)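 Male albino rats (170–220 g), fasted ≥12 h with water, six per group. Oral dosing in 0.5% sodium CMC (control 1 ml vehicle), then 1 h later subplantar 0.05 ml of 1% carrageenan into left hind footpad. […] Mean ± SEM, ANOVA/Dunnett.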

Mus musculus [6] = experiment: Acute toxicity in albino mouse assessed as mortality at 2000 mg/kg, po measured continuously for 3 hrs followed by every 30 mins for next 3 hrs up to 24 hrs; format: organism-based; design: dose 2000 mg/kg, route oral; details: in vivo; outline: as §2
[7] = target: T1, Prostaglandin G/H synthase 1 (Ovis aries) (UniProt P05979); experiment: Inhibition of ovine COX1 peroxidase activity assessed as reduction of PGG2 to PGH2 by measuring oxidized TMPD level at 10 ug/ml by colorimetric assay relative to control
T1 sequence (whole entry): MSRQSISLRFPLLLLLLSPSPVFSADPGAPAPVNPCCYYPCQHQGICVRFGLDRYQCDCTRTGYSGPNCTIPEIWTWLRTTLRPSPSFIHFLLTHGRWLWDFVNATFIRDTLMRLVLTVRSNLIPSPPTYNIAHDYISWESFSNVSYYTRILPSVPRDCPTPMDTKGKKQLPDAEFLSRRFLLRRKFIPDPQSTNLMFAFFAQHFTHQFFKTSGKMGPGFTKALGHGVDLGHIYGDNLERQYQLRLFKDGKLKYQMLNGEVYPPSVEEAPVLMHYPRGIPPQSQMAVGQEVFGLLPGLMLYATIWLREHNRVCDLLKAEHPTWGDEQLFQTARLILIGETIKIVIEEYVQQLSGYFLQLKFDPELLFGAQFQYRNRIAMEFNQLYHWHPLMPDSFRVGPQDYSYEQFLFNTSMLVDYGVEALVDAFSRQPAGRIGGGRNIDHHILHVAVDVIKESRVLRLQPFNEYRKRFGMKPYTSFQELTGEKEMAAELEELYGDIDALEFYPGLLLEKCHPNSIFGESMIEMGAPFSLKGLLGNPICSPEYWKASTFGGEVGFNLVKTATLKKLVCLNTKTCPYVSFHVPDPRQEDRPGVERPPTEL

Mus musculus [8] = experiment: Acute toxicity in albino mouse assessed as effect on neurological profile at 2000 mg/kg, po measured for 3 hrs; format: organism-based; design: dose 2000 mg/kg, route oral; details: in vivo; outline: as §2
Rattus norvegicus [9] = experiment: Antipyretic activity in albino rat assessed as yeast-induced pyrexia at 10 mg/kg, po measured at 2 hrs by telethermometer (reference value: 38.20 degC); format: functional; outline: as §1
Mus musculus [10] = experiment: Acute toxicity in albino mouse assessed as effect on autonomic profile at 2000 mg/kg, po measured for 3 hrs; format: organism-based; design: dose 2000 mg/kg, route oral; details: in vivo; outline: as §2
Rattus norvegicus [11] = experiment: Acute antiinflammatory activity in albino rat assessed as inhibition of carrageenan-induced paw edema at 10 mg/kg, po administered 1 hr followed by carrageenan challenge measured at 4 hrs by plethysmometric analysis relative to control; format: functional; outline: as §4
[12] = target: T2, Prostaglandin G/H synthase 1 (Ovis aries, UniProt P05979); experiment: Inhibition of ovine COX1 peroxidase activity assessed as reduction of PGG2 to PGH2 by measuring oxidized TMPD level by colorimetric assay
T2 sequence (P05979 whole entry): T1 sequence (whole entry)

Rattus norvegicus [13] = experiment: Antipyretic activity in albino rat assessed as decrease in yeast-induced pyrexia by measuring temperature index at 10 mg/kg, po measured over 5 hrs by telethermometer (reference value: 1.04 degC); format: functional; outline: as §1
Rattus norvegicus [14] = experiment: Antipyretic activity in albino rat assessed as yeast-induced pyrexia at 10 mg/kg, po measured at 1 hr by telethermometer (reference value: 38.26 degC); format: functional; outline: as §1
Rattus norvegicus [15] = experiment: Antipyretic activity in albino rat assessed as yeast-induced pyrexia at 10 mg/kg, po measured at 4 hrs by telethermometer (reference value: 38 degC); format: functional; outline: as §1
Rattus norvegicus [16] = experiment: Antipyretic activity in albino rat assessed as yeast-induced pyrexia at 10 mg/kg, po measured at 3 hrs by telethermometer (reference value: 38.11 degC); format: functional; outline: as §1
Rattus norvegicus [17] = experiment: Antipyretic activity in albino rat assessed as yeast-induced pyrexia at 135 mg/kg, po measured at 2 hrs by telethermometer (reference value: 38.20 degC); format: functional; outline: as §1
Rattus norvegicus [18] = experiment: Antipyretic activity in albino rat assessed as yeast-induced pyrexia at 135 mg/kg, po measured at 4 hrs by telethermometer (reference value: 38 degC); format: functional; outline: as §1
Rattus norvegicus [19] = experiment: Antipyretic activity in albino rat assessed as yeast-induced pyrexia at 135 mg/kg, po measured at 1 hr by telethermometer (reference value: 38.26 degC); format: functional; outline: as §1
Rattus norvegicus [20] = experiment: Antipyretic activity in albino rat assessed as decrease in yeast-induced pyrexia by measuring temperature index at 135 mg/kg, po measured over 5 hrs by telethermometer (reference value: 1.04 degC); format: functional; outline: as §1
Rattus norvegicus [21] = experiment: Antipyretic activity in albino rat assessed as yeast-induced pyrexia at 135 mg/kg, po measured at 3 hrs by telethermometer (reference value: 38.11 degC); format: functional; outline: as §1
Rattus norvegicus [22] = experiment: Antipyretic activity in albino rat assessed as yeast-induced pyrexia at 135 mg/kg, po measured at 5 hrs by telethermometer (reference value: 37.89 degC); format: functional; outline: as §1
Mus musculus [23] = experiment: Analgesic activity in albino mouse assessed as protection against glacial acetic acid-induced writhing at 19.5 mg/kg, po administered 0.5 hrs followed by glacial acetic acid challenge measured for 15 mins relative to control; format: functional; outline: as §3
Rattus norvegicus [24] = experiment: Acute antiinflammatory activity in albino rat assessed as inhibition of carrageenan-induced paw edema at 13.5 mg/kg, po administered 1 hr followed by carrageenan challenge measured at 2 hrs by plethysmometric analysis relative to control; format: functional; outline: as §4
Rattus norvegicus [25] = experiment: Acute antiinflammatory activity in albino rat assessed as inhibition of carrageenan-induced paw edema at 13.5 mg/kg, po administered 1 hr followed by carrageenan challenge measured at 4 hrs by plethysmometric analysis relative to control; format: functional; outline: as §4

Compound | UI (Rattus norvegicus [1]) | T (Rattus norvegicus [2]) | Activity (Mus musculus [3]) | Activity (Mus musculus [4]) | inhibition in vivo at 10 mg/kg (Rattus norvegicus [5]) | Activity (Mus musculus [6]) | inhibition [7] | Activity (Mus musculus [8]) | T (Rattus norvegicus [9]) | Activity (Mus musculus [10]) | inhibition in vivo at 10 mg/kg (Rattus norvegicus [11]) | IC50 [12] | T (Rattus norvegicus [13]) | T (Rattus norvegicus [14]) | T (Rattus norvegicus [15]) | T (Rattus norvegicus [16]) | further results
CC(C(=O)O)c1ccc(-c2ccccc2)c(F)c1 (centres undefined) [FLURBIPROFEN] | 5.9 | – | – | – | – | – | – | – | – | – | – | – | – | – | – | – | –
S=c1oc(Cc2ccccc2Nc2c(Cl)cccc2Cl)nn1CNC1CCCCC1 | 3.6 | 36.78 °C | Non-toxic | 77.6% | 65.9% | Non-toxic | 19.6% | Non-toxic | 37.69 °C | Non-toxic | 67.5% | > 50 µM | 4.38 °C | 37.98 °C | 37.79 °C | 37.03 °C | –
S=c1oc(Cc2ccccc2Nc2c(Cl)cccc2Cl)nn1CNc1cccc(Cl)c1 | 2.1 | 37.2 °C | Non-toxic | 82.2% | 71.8% | Non-toxic | 25% | Non-toxic | 38.6 °C | Non-toxic | 74.4% | > 50 µM | 5.4 °C | 38.9 °C | 37.8 °C | 38.1 °C | –
CC1CCCCN1Cn1nc(Cc2ccccc2Nc2c(Cl)cccc2Cl)oc1=S (centres undefined) | – | – | Non-toxic | – | 39.4% | Non-toxic | – | Non-toxic | – | Non-toxic | 36.6% | – | – | – | – | – | –
S=c1oc(Cc2ccccc2Nc2c(Cl)cccc2Cl)nn1CN1CCNCC1 | – | – | Non-toxic | 75.9% | 51.4% | Non-toxic | 43.2% | Non-toxic | – | Non-toxic | 56.5% | > 50 µM | – | – | – | – | –
S=c1oc(Cc2ccccc2Nc2c(Cl)cccc2Cl)nn1CN1CCOCC1 | 2.6 | 37.15 °C | Non-toxic | 77% | 64.3% | Non-toxic | 34.1% | Non-toxic | 37.55 °C | Non-toxic | 63.8% | > 50 µM | 3.91 °C | 37.7 °C | 37.06 °C | 37.13 °C | –
CN1CCN(Cn2nc(Cc3ccccc3Nc3c(Cl)cccc3Cl)oc2=S)CC1 | 2.3 | 37.2 °C | Non-toxic | 77.6% | 65.1% | Non-toxic | 35.2% | Non-toxic | 37.94 °C | Non-toxic | 64.5% | > 50 µM | 2.81 °C | 37.72 °C | 37.44 °C | 37.8 °C | –
CCN1CCN(Cn2nc(Cc3ccccc3Nc3c(Cl)cccc3Cl)oc2=S)CC1 | 1.9 | 37.1 °C | Non-toxic | 81% | 63.1% | Non-toxic | 28.4% | Non-toxic | 38.3 °C | Non-toxic | 68.9% | > 50 µM | 6.6 °C | 39.2 °C | 37.7 °C | 37.9 °C | –
CC(=O)Oc1ccccc1C(=O)O [ASPIRIN] | 4.7 | – | – | – | – | – | – | – | – | – | – | – | – | – | – | – | –
CC(=O)Nc1ccc(O)cc1 [ACETAMINOPHEN] | – | – | – | – | – | – | – | – | – | – | – | – | – | – | – | – | T (Rattus norvegicus [17]): 38 °C; T (Rattus norvegicus [18]): 37.3 °C; T (Rattus norvegicus [19]): 38.4 °C; T (Rattus norvegicus [20]): 6.7 °C; T (Rattus norvegicus [21]): 37.6 °C; T (Rattus norvegicus [22]): 37 °C
O=C(O)Cc1ccccc1Nc1c(Cl)cccc1Cl [DICLOFENAC] | 5.5 | – | – | – | – | – | – | – | – | – | – | – | – | – | – | – | Activity (Mus musculus [23]): 79.3%; inhibition in vivo at 13.5 mg/kg (Rattus norvegicus [24]): 65.5%; inhibition in vivo at 13.5 mg/kg (Rattus norvegicus [25]): 66.2%
CC1CCN(Cn2nc(Cc3ccccc3Nc3c(Cl)cccc3Cl)oc2=S)CC1 | – | – | Non-toxic | – | 36.9% | Non-toxic | – | Non-toxic | – | Non-toxic | 33.8% | – | – | – | – | – | –
CN(Cn1nc(Cc2ccccc2Nc2c(Cl)cccc2Cl)oc1=S)c1ccccc1 | – | – | Non-toxic | – | 41.8% | Non-toxic | – | Non-toxic | – | Non-toxic | 41% | – | – | – | – | – | –
S=c1oc(Cc2ccccc2Nc2c(Cl)cccc2Cl)nn1CNc1ccccc1Cl | 3.2 | 37.11 °C | Non-toxic | 77.6% | 59.4% | Non-toxic | 27.8% | Non-toxic | 37.77 °C | Non-toxic | 61.3% | > 50 µM | 3.06 °C | 37.74 °C | 37.06 °C | 37.36 °C | –
S=c1oc(Cc2ccccc2Nc2c(Cl)cccc2Cl)nn1CN1CCCCC1 | – | – | Non-toxic | 74.1% | 48.3% | Non-toxic | 30.9% | Non-toxic | – | Non-toxic | 45.9% | > 50 µM | – | – | – | – | –
